# Laboratory results taken from the M2OR odorant receptor database.
# Changes are numbered by the printed parent chain.
# Key:
# Details in all cases: stereoisomer not certain
# OR4S2 (Homo sapiens) = biological target: T1, OR4S2 (Homo sapiens) (UniProt Q8NH73)
# T1 sequence (whole entry): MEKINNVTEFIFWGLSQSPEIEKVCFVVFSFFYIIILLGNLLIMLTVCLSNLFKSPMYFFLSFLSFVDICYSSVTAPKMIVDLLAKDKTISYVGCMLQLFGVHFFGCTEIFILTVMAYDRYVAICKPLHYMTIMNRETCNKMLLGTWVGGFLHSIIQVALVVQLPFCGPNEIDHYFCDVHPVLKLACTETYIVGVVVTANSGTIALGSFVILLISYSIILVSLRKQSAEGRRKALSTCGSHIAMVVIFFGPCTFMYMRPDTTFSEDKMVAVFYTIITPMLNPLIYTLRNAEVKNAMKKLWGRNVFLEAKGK
# In short: (§1)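 Values were gathered from published papers (main text and supplementary material), with extra details requested from the original authors when needed, and checked for typos and inconsistencies. Each receptor–molecule pair is called responsive (active) if the original authors judged the measured signal statistically different from baseline, and non-responsive (inactive) otherwise. Assay methods varied by source, often transient mammalian cell-line luciferase assays. Recorded details include cell line, G-protein, co-transfected protein and tags.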
# OR4X1 (Homo sapiens) = biological target: T2, OR4X1 (Homo sapiens) (UniProt Q8NH49)
# T2 sequence (whole entry): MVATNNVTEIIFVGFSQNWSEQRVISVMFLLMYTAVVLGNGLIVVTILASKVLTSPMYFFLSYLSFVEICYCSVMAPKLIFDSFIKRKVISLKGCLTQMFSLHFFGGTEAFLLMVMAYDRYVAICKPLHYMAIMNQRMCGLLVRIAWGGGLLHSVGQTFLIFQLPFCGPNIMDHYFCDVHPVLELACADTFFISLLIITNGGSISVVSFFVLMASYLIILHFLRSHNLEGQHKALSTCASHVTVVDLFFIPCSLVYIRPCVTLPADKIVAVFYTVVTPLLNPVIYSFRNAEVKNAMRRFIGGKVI
# In short: as §1
# OR4X2 (Homo sapiens) = biological target: T3, OR4X2 (Homo sapiens) (UniProt Q8NGF9)
# T3 sequence (whole entry): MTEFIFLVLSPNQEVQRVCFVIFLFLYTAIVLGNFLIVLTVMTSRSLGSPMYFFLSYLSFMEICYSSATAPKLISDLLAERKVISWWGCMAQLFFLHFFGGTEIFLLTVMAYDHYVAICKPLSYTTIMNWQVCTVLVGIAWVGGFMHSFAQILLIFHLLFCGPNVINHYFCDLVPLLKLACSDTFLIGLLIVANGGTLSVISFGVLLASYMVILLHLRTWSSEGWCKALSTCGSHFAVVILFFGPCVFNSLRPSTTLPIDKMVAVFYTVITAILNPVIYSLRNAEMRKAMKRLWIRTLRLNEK
# In short: as §1
# OR51A2 (Homo sapiens) = biological target: T4, OR51A2 (Homo sapiens) (UniProt Q8NGJ7)
# T4 sequence (whole entry): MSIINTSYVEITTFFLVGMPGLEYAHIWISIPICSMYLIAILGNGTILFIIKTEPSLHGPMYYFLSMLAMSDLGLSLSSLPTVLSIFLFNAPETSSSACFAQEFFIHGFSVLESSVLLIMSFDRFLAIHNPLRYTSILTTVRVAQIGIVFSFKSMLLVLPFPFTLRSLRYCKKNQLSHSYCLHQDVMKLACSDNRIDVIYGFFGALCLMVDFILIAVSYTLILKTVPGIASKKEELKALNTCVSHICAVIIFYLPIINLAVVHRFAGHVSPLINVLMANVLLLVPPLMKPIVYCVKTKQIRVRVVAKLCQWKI
# In short: as §1
# OR51A4 (Homo sapiens) = biological target: T5, OR51A4 (Homo sapiens) (UniProt Q8NGJ6)
# T5 sequence (whole entry): T4 sequence (whole entry) with G59E, T94I, S97N, S167N, P227L, E235Q, G267R, M288T, K289N, W311R
# In short: as §1
# OR51A7 (Homo sapiens) = biological target: T6, OR51A7 (Homo sapiens) (UniProt Q8NH64)
# T6 sequence (whole entry): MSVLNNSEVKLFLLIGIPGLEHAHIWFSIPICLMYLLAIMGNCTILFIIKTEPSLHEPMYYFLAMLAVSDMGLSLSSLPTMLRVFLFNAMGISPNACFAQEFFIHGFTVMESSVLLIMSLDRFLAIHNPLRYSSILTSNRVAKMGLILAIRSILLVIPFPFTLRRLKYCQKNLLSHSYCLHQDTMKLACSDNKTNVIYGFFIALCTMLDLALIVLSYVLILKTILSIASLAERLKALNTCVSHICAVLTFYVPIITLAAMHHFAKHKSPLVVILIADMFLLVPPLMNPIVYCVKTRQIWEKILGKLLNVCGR
# In short: as §1
# OR51B2 (Homo sapiens) = biological target: T7, OR51B2 (Homo sapiens) (UniProt Q9Y5P1)
# T7 sequence (whole entry): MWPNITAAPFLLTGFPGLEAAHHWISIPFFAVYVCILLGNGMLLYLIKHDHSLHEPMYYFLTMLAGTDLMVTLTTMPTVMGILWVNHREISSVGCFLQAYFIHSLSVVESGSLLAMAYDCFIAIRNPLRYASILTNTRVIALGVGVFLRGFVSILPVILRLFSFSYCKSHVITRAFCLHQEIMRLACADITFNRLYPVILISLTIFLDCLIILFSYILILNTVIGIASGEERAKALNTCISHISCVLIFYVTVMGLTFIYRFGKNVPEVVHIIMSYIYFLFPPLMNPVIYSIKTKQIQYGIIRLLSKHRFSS
# In short: as §1
# OR51B4 (Homo sapiens) = biological target: T8, OR51B4 (Homo sapiens) (UniProt Q9Y5P0)
# T8 sequence (whole entry): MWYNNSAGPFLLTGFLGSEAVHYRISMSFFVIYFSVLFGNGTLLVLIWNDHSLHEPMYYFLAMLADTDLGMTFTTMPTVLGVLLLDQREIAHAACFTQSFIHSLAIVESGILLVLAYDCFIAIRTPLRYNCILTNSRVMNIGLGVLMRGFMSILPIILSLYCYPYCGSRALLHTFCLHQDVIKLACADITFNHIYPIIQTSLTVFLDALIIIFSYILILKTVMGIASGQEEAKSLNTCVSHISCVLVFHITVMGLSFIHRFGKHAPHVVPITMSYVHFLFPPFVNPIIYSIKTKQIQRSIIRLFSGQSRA
# In short: as §1
# OR51B5 (Homo sapiens) = biological target: T9, OR51B5 (Homo sapiens) (UniProt Q9H339)
# T9 sequence (whole entry): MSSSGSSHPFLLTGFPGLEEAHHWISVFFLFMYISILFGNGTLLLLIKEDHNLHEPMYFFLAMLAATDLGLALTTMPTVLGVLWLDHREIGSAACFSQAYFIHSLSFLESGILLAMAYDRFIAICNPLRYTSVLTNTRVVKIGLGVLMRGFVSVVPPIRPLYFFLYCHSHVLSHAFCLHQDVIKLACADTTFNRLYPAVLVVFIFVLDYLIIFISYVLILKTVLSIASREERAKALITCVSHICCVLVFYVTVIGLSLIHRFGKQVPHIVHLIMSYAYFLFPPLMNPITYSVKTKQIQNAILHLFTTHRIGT
# In short: as §1
# OR51B6 (Homo sapiens) = biological target: T10, OR51B6 (Homo sapiens) (UniProt Q9H340)
# T10 sequence (whole entry): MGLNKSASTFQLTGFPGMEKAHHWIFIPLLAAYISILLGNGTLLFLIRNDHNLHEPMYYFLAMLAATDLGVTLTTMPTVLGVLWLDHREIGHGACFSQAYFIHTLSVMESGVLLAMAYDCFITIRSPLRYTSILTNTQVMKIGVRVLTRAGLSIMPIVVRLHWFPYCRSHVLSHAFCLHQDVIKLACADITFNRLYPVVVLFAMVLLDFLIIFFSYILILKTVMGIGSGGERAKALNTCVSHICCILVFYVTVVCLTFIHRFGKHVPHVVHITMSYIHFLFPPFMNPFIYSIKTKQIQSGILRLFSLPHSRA
# In short: as §1
Structure (SMILES),odorant receptor agonist call (OR4S2 (Homo sapiens)),odorant receptor agonist call (OR4X1 (Homo sapiens)),odorant receptor agonist call (OR4X2 (Homo sapiens)),odorant receptor agonist call (OR51A2 (Homo sapiens)),odorant receptor agonist call (OR51A4 (Homo sapiens)),odorant receptor agonist call (OR51A7 (Homo sapiens)),odorant receptor agonist call (OR51B2 (Homo sapiens)),odorant receptor agonist call (OR51B4 (Homo sapiens)),odorant receptor agonist call (OR51B5 (Homo sapiens)),odorant receptor agonist call (OR51B6 (Homo sapiens))
CCCCCCC=CCCC=O,inactive,inactive,inactive,inactive,inactive,inactive,inactive,inactive,inactive,inactive
CC(C)=CCCC(C)=CCCC(C)=CCO,–,–,–,–,–,–,–,–,active,–
CC1=CCC2CC1C2(C)C (stereo not given),–,–,–,–,–,–,–,–,inactive,–
CC(=O)c1c(C)c([N+](=O)[O-])c(C(C)(C)C)c([N+](=O)[O-])c1C,inactive,inactive,inactive,inactive,inactive,inactive,inactive,inactive,inactive,inactive
CC1=C(O)C(=O)OC1C (stereo not given),inactive,inactive,inactive,inactive,inactive,inactive,inactive,inactive,inactive,inactive
CC(C)=CCCC(C)=CCO,–,–,inactive,–,–,–,–,–,inactive,–
CCC(=O)O,–,–,–,–,–,–,–,–,inactive,–
CCCC(S)CCOC(C)=O (stereo not given),inactive,inactive,inactive,inactive,inactive,inactive,inactive,inactive,inactive,inactive
CCCCCC(S)C(C)CO (stereo not given),inactive,inactive,inactive,inactive,inactive,inactive,inactive,inactive,inactive,inactive
CCCCCCCCCC(=O)OC,–,–,–,–,–,–,–,–,inactive,–
COc1ccc2[nH]cc(CCNC(C)=O)c2c1,–,–,–,–,–,–,–,–,inactive,–
CCCCCCCCCC(=O)OCC,–,–,–,–,–,–,–,–,inactive,–
CCCCOCC(C)O (stereo not given),–,–,–,–,–,–,–,–,inactive,–
CCC1OC(C)=C(O)C1=O (stereo not given),inactive,inactive,inactive,inactive,inactive,inactive,inactive,inactive,inactive,inactive
CCCCCCCCCCCC(=O)OCC,–,–,–,–,–,–,–,–,inactive,–
CCC(S)C(C)CO (stereo not given),inactive,inactive,inactive,inactive,inactive,inactive,inactive,inactive,inactive,inactive
